Shown are actives, neighbours in structure and some others; about 3.7% of the full set was active somewhere.
MDM2 E3 inh: MDM2-luciferase reporter signal enhancers, primary screen, MDM2 E3 ligase inhibitor project, cell-based, luminescence, 1536-well | hit rate 0.11% among 210,000 | signal enhancement, % at 5 µM | cell-based MDM2 ubiquitination luciferase reporter, 2 h; 0 = plate control, 100 = twice control, blank-subtracted | AID 1230, 2008 | E3 ubiquitin-protein ligase Mdm2 (Homo sapiens), Q00987;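 active = signal enhancement of 30% or more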;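 also: luminescence tracks abundance of the self-degrading MDM2-luciferase fusion protein; higher signal means inhibition of MDM2 E3 ligase activity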
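Timing – 2 h compound exposure at 37 °C · Assay system – mammalian cells stably expressing self-ubiquitinating, self-degrading MDM2 E3–luciferase fusion · Amount – 2000 cells seeded into each well · Measure – % luminescence enhancement versus blank-corrected plate control mean · Measured by – SteadyLite luminescence, 15 min reagent step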
Arbovirus anti: antivirals against arbovirus infection, primary screen, cell-based, full library, 10K replicate subset; hit rate 0.37% among 200,000; AID 1251, 2008; arbovirus infection cell-based antiviral screen; inhibition, % at 10 µM; in the data active = inhibition above about 30%
ROMK mod: ROMK potassium channel modulators, primary screen, cell-based, thallium flux, MLSMR library; B-score at 10 µM; hit rate 2% among 130,000; AID 1918, 2009; Tet-inducible ROMK, thallium flux fluorescence; actives lie on both sides; ATP-sensitive inward rectifier potassium channel 1 (Homo sapiens), P48048;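 active = signal ratio slope over the read window, or its plate-corrected B-score, at least 3 SD from the plate mean, either direction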;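 also: B-score of the F/F0 ratio slope over 7 to 12 s after thallium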
Target sequence (P48048 whole entry, looked up): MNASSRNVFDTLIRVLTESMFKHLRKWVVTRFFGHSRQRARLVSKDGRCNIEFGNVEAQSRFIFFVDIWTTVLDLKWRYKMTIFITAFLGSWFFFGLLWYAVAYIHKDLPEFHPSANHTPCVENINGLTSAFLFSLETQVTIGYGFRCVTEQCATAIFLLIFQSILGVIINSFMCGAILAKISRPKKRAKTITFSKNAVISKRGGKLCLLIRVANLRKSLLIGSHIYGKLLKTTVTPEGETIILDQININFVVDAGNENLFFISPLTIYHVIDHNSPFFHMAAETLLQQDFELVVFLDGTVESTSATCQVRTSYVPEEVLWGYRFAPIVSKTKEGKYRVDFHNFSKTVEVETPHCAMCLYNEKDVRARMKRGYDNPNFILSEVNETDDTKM
Cl transport mod: KCC2 cotransporter modulators, thallium flux, primary screen, cell-based, HEK293 KCC2, FluoZin-2 fluorescence, MLSMR; Solute carrier family 12 member 5 (Homo sapiens), Q9H2X9; KCC2 cells, thallium flux FluoZin-2 fluorescence; B-score of Tl+ flux slope (higher = more flux/activation; lower = inhibition) at 10 µM; hit rate 2.2% among 190,000;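 active = thallium flux slope and its plate-corrected score both differing from the plate sample mean at a set confidence after two filtering rounds, in either direction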;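 also: slope of fluorescence scaled to starting intensity during 10 to 20 s after thallium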
m-calpain inh: inhibitors of pig calpain II, primary screen, biochemical, fluorogenic peptide substrate, 1536-well; hit rate 0.37% among 220,000; purified calpain II, 30 min; inhibition, % at 16 µM;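 active = inhibition above about 50%, limit read from the data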
PKD1 kinase inh: inhibitors of human PKD1 kinase, biochemical, fluorescence polarization. inhibition, % (no concentration beside the values). hit rate 0.056% among 200,000. PKD1 kinase fluorescence polarization assay. AID 797, 2007; in the data active = inhibition above about 50%
KCC2 secondary: KCC2 modulators in sodium-free buffer, confirmation, cell-based, HEK293 KCC2, thallium flux, secondary assay; normalised thallium flux (F/F0 slope) at 10 µM; FluoZin2 fluorescence; active compounds read high; hit rate 15% among 3,700; shares compounds with Cl transport mod;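 active = thallium flux slope above the same plate's solvent-only control mean plus 3 SD; inconclusive = the two replicate wells disagree; inactive = no significant difference from solvent-only control wells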
KCC2 bumet counter: thallium flux persisting under bumetanide in KCC2 cells, confirmation, counter-screen for KCC2 modulator project, cell-based, HEK293 KCC2, FluoZin2, secondary assay 3. shares compounds with Cl transport mod. HEK293-KCC2 + bumetanide/ouabain; active compounds read high. normalized thallium flux at 10 µM. hit rate 49% among 3,700;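 active = thallium entry rate above the same plate's blocked-transporter control wells by more than 3 SD; inconclusive = the two repeat wells disagree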;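 also: raw slope of fluorescence over initial fluorescence between 10 and 20 s after thallium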
KCC2 sec2: KCC2 modulators without ouabain present, confirmation, cell-based, HEK293 KCC2, thallium flux, FluoZin2, secondary assay 2; shares compounds with Cl transport mod; thallium flux FluoZin2 fluorescence; actives lie on both sides; F/F0 rise rate, 10–20 s post-thallium; normalized thallium flux at 10 µM; hit rate 23% among 3,700;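 active = thallium flux slope more than 3 SD above or below the plate's solvent-only control mean, mostly below; inconclusive = the two repeat wells disagreed; inactive = no significant shift from solvent-only controls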;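 also: raw slope with 0.1% DMSO as baseline and bumetanide as block control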
HEK293 Tl flux: thallium flux modulation in parental HEK cells, confirmation, counter-screen for KCC2 modulator project, cell-based, counterscreen 1; shares compounds with Cl transport mod; HEK293 parental cells, thallium flux FluoZin2, ouabain; baseline-ratio fluorescence slope, 10–20 s after thallium; thallium flux rate (normalised fluorescence) at 10 µM; hit rate 46% among 3,700; AID 1716, 2009;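 active = thallium flux rate significantly above the same plate's solvent-only control wells, beyond their mean plus 3 SD; inconclusive = the two replicate wells gave conflicting results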
KCC2 retest ouab: KCC2 inhibitors and activators, ouabain retest, confirmation, HEK-KCC2 cells | HEK293-KCC2, thallium flux FluoZin2 fluorescence; bidirectional: low = inhibitor, high = activator | AID 1717, 2009 | hit rate 48% among 3,700 | shares compounds with Cl transport mod | raw Tl+ flux slope (below DMSO = inhibition, above = activation) at 10 µM;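 active = thallium flux slope beyond 3 SD from same-plate DMSO control mean in most replicates, usually higher, sometimes lower; inconclusive = repeat tests gave conflicting results; inactive = no significant difference from controls in most replicates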;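 also: slope of initial-normalized fluorescence between seconds 10 and 20 after thallium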
HEK293 Tl flux2: native HEK Tl+ uptake effects, second counter-screen – HEK cells, counterscreen 2, counter-screen for KCC2 modulator project, confirmation; shares compounds with Cl transport mod; HEK293 parental, thallium flux FluoZin-2 fluorescence slope; thallium flux slope at 10 µM; hit rate 33% among 3,700;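 active = thallium flux slope above the same plate's solvent-control mean plus 3 SD in both duplicate wells; inconclusive = duplicate wells that disagreed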;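 also: run without ouabain in cells lacking the KCC2 cotransporter; slope of fluorescence scaled to its starting value between 10 and 20 s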
The depositor's hits bear a star; i = inactive; u = inconclusive; x = no result shown.

SMILES	MDM2 E3 inh	Arbovirus anti	ROMK mod	Cl transport mod	m-calpain inh	PKD1 kinase inh	KCC2 secondary	KCC2 bumet counter	KCC2 sec2	HEK293 Tl flux	KCC2 retest ouab	HEK293 Tl flux2
COc1ccc(NC(=O)C2CC2)cc1-n1cnnn1	-6	7	x	0.088	-13	-4	x	x	x	x	x	x
CCOc1ccc2nc(SCC3CC3(Cl)Cl)[nH]c2c1 (stereo unspecified)	-9	x	x	-0.9	0	x	x	x	x	x	x	x
c1ccc(-c2ccc(CN3C[C@@H]4C(c5ccccc5)C5(c6ccccc6)CC4(C5)[C@H]3c3ccccc3)cc2)cc1 (stereo partly specified)	5	x	x	0.46	1	x	x	x	x	x	x	x
Cc1ccc(N2C(=O)C3Sc4[nH]c(=O)sc4C(c4ccccc4)C3C2=O)cc1 (stereo unspecified)	-7	12	x	-10*	-24	2	0.0074	0.011*	0.023*	0.01*	0.0098*	0.011
O=C(NC(=S)Nc1ccc(N2CCN(C(=O)c3ccccc3)CC2)cc1)c1cccs1	-15	-11	-0.2	3.4*	8	-8	0.01	0.0097*	0.033	0.01*	0.02	0.012
C=C(C)CNC(=S)N/N=C(\C)c1cccc(NC(C)=O)c1	-13	-1	x	0.22	17	-3	x	x	x	x	x	x
O=C(COc1ccccc1)Nc1nnc(-c2ccccc2)o1	-30	7	x	1.1	1	-11	x	x	x	x	x	x
O=[N+]([O-])c1ccccc1S(=O)(=O)Oc1ccc(/C=N/n2cnnc2)cc1	-11	-1	-0.41	0.42	25	-6	x	x	x	x	x	x
Fc1c(F)c(F)c(/C=N/NC(=S)Nc2cccnc2)c(F)c1F	-1	8	0.31	19*	-20	1	0.0099	0.03*	0.036	0.015*	u	u
CC(C)Cn1nnc2c(=O)oc3ccccc3c21	10	8	x	x	-12	-15	0.0088	0.0049	0.027*	0.0052*	0.012*	0.0084*
O=C(COc1ccc(Cl)cc1Cl)NNC(=S)NC(=O)c1ccco1	-2	x	1.7	70*	-26	x	0.03*	0.12*	0.036	u	0.076*	0.03*
O=c1c2sccc2nc(SCc2cc(=O)n3cc(Br)ccc3n2)n1Cc1ccccn1	-3	7	-0.11	-1.7	30	-5	x	x	x	x	x	x
CC(=O)Nc1ccc(S(=O)(=O)N2CCN(C(C)CCc3ccccc3)CC2)cc1 (stereo unspecified)	-22	23	-1.3	x	-61	12	0.016	0.0049	0.021*	0.0076	0.014	0.01
O=C(CCCCCn1c(=S)[nH]c2cc3c(cc2c1=O)OCO3)N1CCN(C2CCCCC2)CC1	-19	-6	-1.2	x	-26	-5	x	x	x	x	x	x
Cc1ccc(C2CC(C(F)(F)F)n3nc(C(=O)NCC4CCCO4)cc3N2)cc1 (stereo unspecified)	-12	-1	x	-4.2*	10	-11	0.0072	0.005	0.03	0.0079	0.019	0.011
Cc1ccc(-c2ccc(/C=N/NC(=O)c3ccccc3O)o2)cc1	-10	x	0.35	61*	0	x	0.02*	0.079*	0.037	0.041*	0.057*	0.015*
O=C(CN1CCC(O)(c2cccc(F)c2)CC1)NCCc1c[nH]c2ccccc12	x	x	x	0.45	-25	x	x	x	x	x	x	x
Cc1ccc(NC(=S)N/N=C2/CCCCc3ccccc32)cc1	x	x	x	33*	-23	x	0.0073	0.04*	u	0.033*	0.033*	0.031*
Cc1n[nH]c(C)c1S(=O)(=O)N(CC(=O)Nc1ccc2c(c1)OCCO2)c1ccc(C(C)C)cc1	-10	14	x	-5.1*	-7	-1	u	u	0.032	0.0066	0.016*	0.01
O=C(Cc1ccc(Cl)cc1)NNC(=O)c1cnccn1	-4	-26	0.47	-0.11	-7	2	x	x	x	x	x	x
CC(=O)Nc1ccc2nc(NC(=O)c3cccs3)sc2c1	x	x	x	4.1*	-11	x	0.0052	u	0.03	0.0075	0.019	0.01
O=c1oc(-c2ccccc2Cl)nc2ccsc12	x	-9	-1.4	x	4	0	x	x	x	x	x	x
CCOc1cccc2sc(NC(=O)c3ccc(Br)s3)nc12	-3	8	x	32*	-65	0	u	0.056*	0.049*	0.034*	0.038*	0.032*
COc1ccc(C(=O)Nc2cc(OC)c(Cl)cc2OC)cc1	1	-4	-0.32	-4.5*	16	11	0.0098	0.0086*	0.033	0.015*	0.021	0.011
O=C(NCc1ccc(Cl)cc1)c1ccc(Br)o1	-13	-1	-0.023	0.036	-8	1	x	x	x	x	x	x
O=C(/C=C/Nc1ccc(S(=O)(=O)Nc2ncccn2)cc1)c1ccc2ccccc2c1	-10	x	x	x	-9	x	x	x	x	x	x	x
Cc1c(C(=O)NCCSCc2ccc(F)cc2)cnn1-c1ccc(Cl)cc1	-13	x	x	-3.8*	18	x	0.007	0.0047	u	0.0064	0.017*	0.0098
Cc1cc(NC(=O)c2cc(C(C)C)on2)nn1Cc1ccc(Cl)cc1	-14	13	x	-0.94	0	-2	x	x	x	x	x	x

Bioassay records: PubChem BioAssay, several laboratories
